Assay results as given in ChEMBL document CHEMBL1124227, “Effects of sulfur-containing analogues of stearic acid on growth and fatty acid biosynthesis in the protozoan Crithidia fasciculata” (J Med Chem, 1988).

Key:
Type in all cases: functional, organism-based
[1] = system: Crithidia fasciculata; assay: Inhibition of dihydrosterculate synthesis in Crithidia fasciculata.; settings: read-out: I50
Summary of the method: (§1)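 C. fasciculata (about 1 × 10⁷ organisms) was inoculated into 50 mL growth medium containing the analogue, using duplicate flasks at 3–6 concentrations plus duplicate untreated controls. Cultures were shaken at 25 °C until controls reached 6 × 10⁷ to 9 × 10⁷ organisms/mL. Harvested cells gave free fatty acids, which were converted to methyl esters. Dihydrosterculate was measured as % of total fatty acids by capillary GC-FID on BP1 and Supelcowax 10 columns.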

[2] = system: Crithidia fasciculata; assay: The compound was tested for 50% growth inhibition against Crithidia fasciculata; settings: read-out: I50
Summary of the method: (§2)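 Cultures were set up in 50 mL growth medium with the analogue added and inoculated with about 1 × 10⁷ C. fasciculata. Duplicate flasks were run at each of 3–6 concentrations, with duplicate controls. Flasks were shaken at 25 °C, and growth was followed as absorbance change at 535 nm against uninoculated medium (1.0 = 7 × 10⁷ organisms/mL). Runs ended when controls reached 6 × 10⁷ to 9 × 10⁷ organisms/mL.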

[3] = system: Crithidia fasciculata; assay: Inhibition of dihydrosterculate synthesis in Crithidia fasciculata; No inhibition; summary of the method: as §1
[4] = system: Crithidia fasciculata; assay: The compound was tested for 50% growth inhibition against Crithidia fasciculata; No inhibition; summary of the method: as §2

IC50 [1] [µM]	Structure (SMILES)	IC50 [2] [µM]	I50 [3]	I50 [4]
8	CCCCCCCCCSCCCCCCCC(=O)NCC(O)CO (centres undefined)	> 100	–	–
12	CCCCCCCCSCCCCCCCCC(=O)NCC(O)CO (centres undefined)	17	–	–
–	CCCCCCCCCCCCCCCCCC(=O)NCC(O)CO (centres undefined)	–	Not Active	Not Active
–	CCCCCCCCC[S+]([O-])CCCCCCCC(=O)O (centres undefined)	> 100	Not Active	–
0.4	CCCCCCCCCCSCCCCCCC(=O)O	0.8	–	–
0.9	CCCCCCCCCSCCCCCCCC(=O)O	> 100	–	–
4	CCCCCCCCSCCCCCCCCC(=O)O	10	–	–
–	CCCCCCCC[S+]([O-])CCCCCCCCC(=O)O (centres undefined)	> 100	Not Active	–
3	CCCCCCCSCCCCCCCCCC(=O)O	3	–	–
–	CCCCCCCCCCCCCCCCCC(=O)O [STEARIC ACID]	–	Not Active	–
